697 NFkB inh: inhibitors of the PMA/ionomycin-induced NF-kB reporter in 697 B cells; 697 B-cell NF-kB luciferase reporter, 16 h; 0.33% of 330,000 active; AID 435022; inhibition, % at 4 µM; in the data active means inhibition above about 35%
CHOP inh: inhibitors of CHOP induction in ER stress response | 3.8% of 220,000 active | AID 2732 | CHO-K1 CHOP-promoter luciferase, tunicamycin-induced, 15-18 h | inhibition, % at 10 µM;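 active means compounds that reduced the stress-induced luciferase reporter signal by more than about 70% of percent inhibition, limit read from the data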;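 further: 0% = tunicamycin plus vehicle and 100% = wells without tunicamycin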
Gli-Sufu block: Gli-Sufu pathway antagonism | Sufu-KO-LIGHT fibroblasts, Gli luciferase reporter luminescence | inhibition, % at 5 µM | 0.74% of 340,000 active | AID 588413;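 active means inhibition above about 55%, limit read from the data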;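 further: 0% = DMSO-treated cells and 100% = wells with medium but no cells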
Jurkat NFkB inh: inhibitors of the PMA/ionomycin-induced NF-kB reporter in Jurkat cells. PMA/ionomycin-induced NF-kB luciferase reporter, luminescence. inhibition, % at 4 µM. 0.53% of 330,000 active; in the data active means inhibition above about 50%
CHOP UPR activ: apoptotic UPR (CHOP) activation. CHO-CHOP luciferase reporter, luminescence; percent of tunicamycin response over DMSO baseline. activation, % at 10 µM. 0.34% of 330,000 active;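 active means at 10 µM dose, activation of 40% or more, normalized to positive control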;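 further: 100% = tunicamycin at 10 µg/mL and 0% = DMSO alone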
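Evaluation: % reporter activation, DMSO baseline versus tunicamycin full activation; System: CHO-CHOP luciferase reporter cell line; Input: 500 cells/well; Incubation: 6 h compound treatment, 37 °C; Measured by: Steady-Glo luciferase luminescence; Dosing: one dose, 10 µM in 0.5% DMSO; Buffer or medium: F12 medium, 10% FBS; Benchmarks: positive tunicamycin 10 µg/mL, negative DMSO alone.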
UPR XBP1 act: activators of adaptive arm of unfolded protein response (XBP1) | AID 463104 | activation, % at 20 µM | 0.33% of 330,000 active | CHO-XBP1 luciferase reporter, IRE1-XBP1 UPR activation, luminescence; percent of tunicamycin response, DMSO as zero;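 active means versus positive control, 20 µM dose yields 30% or more activation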;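 further: 100% = tunicamycin at 10 µg/mL and 0% = DMSO only wells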
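Assay system: IRE1-XBP1 luciferase reporter CHO line. Input: 1000 cells/well. Buffer or medium: F12 with 10% serum. Doses: 20 µM, 1% DMSO. Times: overnight seeding at 37 °C, 6 h compound treatment at 37 °C. Technique: Steady-Glo luciferase glow luminescence, 10 min after reagent addition.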
Jurkat NFkB conf: inhibitors of the PMA/ionomycin-induced NF-kB reporter in Jurkat cells, retest; shares compounds with Jurkat NFkB inh; 27% of 2,700 active; Jurkat NF-kB luciferase, 16 h; inhibition, % at 4 µM;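 active means inhibition reaching about 45% at 4 µM in either replicate, limit read from the data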;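 further: plate controls were PMA/ionomycin stimulated DMSO wells for no effect and unstimulated DMSO wells for full effect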
697 NFkB conf: inhibitors of the PMA/ionomycin-induced NF-kB reporter in 697 B cells, retest; shares compounds with 697 NFkB inh; 697 B-cell NF-kB luciferase, 16 h; inhibition, % at 4 µM; 35% of 2,000 active; in the data active means inhibition mostly above about 28%, no sharp cut-off; inactive means mostly below about 22%
UPR CHOP confirm: confirmation of apoptotic unfolded protein response (CHOP) activators. activation, % at 10 µM. shares compounds with CHOP UPR activ. 64% of 1,000 active. CHO-CHOP cells, CHOP-luciferase reporter luminescence; percent of tunicamycin response, DMSO as zero; in the data active means activation above about 33%;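 further: 0% = DMSO wells and 100% = tunicamycin 10 µg/mL wells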
Gli-Sufu confirm: Gli-SUFU antagonism confirmation, single concentration | shares compounds with Gli-Sufu block | Sufu-KO-LIGHT cells, Gli luciferase reporter, luminescence | inhibition, % at 5 µM | 40% of 2,500 active | AID 602428;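 active means mean inhibition at 5 µM reaching about 45%, limit read from the data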;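 further: plate controls were DMSO-treated cells for no effect and wells lacking cells for full effect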
SufuKO cytotox: counter-screen for Gli-SUFU antagonists: cytotoxicity | cytotoxicity, % at 5 µM | shares compounds with Gli-Sufu block | Sufu-KO-LIGHT cells cytotoxicity, ATP luminescence | 32% of 2,500 active;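 active means mean cytotoxicity at 5 µM above about 25%, limit read from the data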;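 further: cells exposed to compound overnight for roughly 16 to 18 hours; plate controls were DMSO wells with cells for no effect and medium without cells for full effect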
Wnt3a counter: Wnt3a reporter inhibition counter-screen. shares compounds with Gli-Sufu block. Wnt-LIGHT cells, Wnt3a-driven luciferase reporter, luminescence. inhibition, % at 6.25 µM. 20% of 2,500 active;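 active means mean inhibition above about 25%, limit read from the data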
An asterisk follows results filed as active; i = inactive; · = no result given. This is a sample that favours compounds with a hit; in the whole collection about 3.9% have one here.

SMILES | 697 NFkB inh | CHOP inh | Gli-Sufu block | Jurkat NFkB inh | CHOP UPR activ | UPR XBP1 act | 697 NFkB conf | others
CC(=O)C1CCC2C3CCC4CC(O)CCC4(C)C3C(=O)CC12C (centres undefined) | · | · | 2 | · | · | · | ·
CN1CC[C@@]2(C)c3cc(O)ccc3N(C)C12 (some centres undefined) | · | 9 | · | · | · | · | ·
C[C@@H]1O[C@@H](O[C@@H]2C=C3CC[C@@H]4C(CC[C@]5(C)[C@@H](c6ccc(=O)oc6)CC[C@]45O)[C@@]3(C)CC2)[C@H](O)[C@H](O)[C@H]1O (some centres undefined) | 90* | · | -2 | 100* | 1 | -4 | 99* | Jurkat NFkB conf=94*
COc1cc2c(cc1OC)[C@@H]1C(=O)c3ccc4c(c3O[C@@H]1CO2)C[C@H](C(C)C)O4 | 71* | 78* | 83* | 74* | 8 | -4 | 81* | Jurkat NFkB conf=78*;Gli-Sufu confirm=85*;SufuKO cytotox=42*;Wnt3a counter=53*
CC(C)(C)NCC(O)c1ccccc1Cl (centres undefined) | · | 33 | · | · | · | · | ·
C[C@H]1CCC/C=C/[C@@H]2C[C@H](O)C[C@H]2[C@H](O)/C=C/C(=O)O1 | 66* | · | 89* | 98* | 115* | 12 | 81* | Jurkat NFkB conf=-15
Cc1ccc(OCC(=O)Nc2ccc(Cl)cc2C(=O)c2ccccc2)cc1 | 16 | 12 | -2 | 6 | 0 | -1 | ·
CCC1(CCO)C(=O)NC(=S)NC1=O | · | · | 3 | · | · | · | ·
Cc1cc(N=Nc2ccccc2C)ccc1N | -330 | · | -86 | -72 | 5 | 6 | -113
CN(C)c1ccc(C(=O)N/N=C/C23CC[C@@H](O)CC2(O)CC[C@@H]2[C@@H]3CCC3(C)C(C4=CC(=O)OC4)CCC23O)cc1 (some centres undefined) | i | -9 | 1 | -11 | -1 | -2 | -314
N=c1c2c(n(Cc3ccc(Cl)cc3Cl)c3c1CCC3)CCCC2 | 68* | · | 9 | 30 | 0 | -2 | 33*
C=CCn1c(O)c(C(CC)=NC(C)c2ccccc2)c(=O)[nH]c1=O (centres undefined) | 61* | 38 | 17 | -8 | -1 | 0 | 39*
C[C@@H]1O[C@@H](O[C@@H]2C=C3CCC4C(CC[C@]5(C)[C@@H](c6ccc(=O)oc6)CC[C@]45O)[C@@]3(C)CC2)[C@H](O)[C@H](O)[C@H]1O (some centres undefined) | 102* | · | 1 | 100* | -2 | -7 | 99* | Jurkat NFkB conf=97*
O=[N+]([O-])c1cccc(NP(=O)(Oc2ccccc2)Oc2ccccc2)c1 | 6 | · | 1 | 16 | 2 | -1 | ·
CSc1ccccc1C(=O)C1CCCN(Cc2ccn[nH]2)C1 (centres undefined) | 13 | 31 | -8 | 10 | 0 | -4 | ·
Cc1cc(C)cc(N2C(=O)NC(=O)/C(=C\c3cccn3-c3ccccc3)C2=O)c1 | 53* | 52 | 0 | 10 | 189* | -4 | 61* | UPR CHOP confirm=333*
CN(C)P(=O)(C(Cl)=C(N1CCCCC1)N1CCCCC1)N(C)C | 41* | -8 | 7 | -17 | -1 | -1 | 23
CCCN(CCC)[C@@H]1CCc2c(F)ccc(O)c2C1 | · | -15 | · | · | · | · | ·
COc1ccc(-n2nc(C(F)(F)F)cc2-c2ccc(Cl)cc2)cc1 | · | -8 | · | · | · | · | ·
O=CNc1ccc(OP(=O)(Oc2ccccc2)Oc2ccccc2)cc1 | -1 | · | -12 | -12 | 1 | 1 | ·
Cc1nc2cc(-c3cccc(F)c3)nn2c(C)c1CCC(=O)N1CCC2(CC1)OCCO2 | 36* | 48 | 16 | 18 | -1 | -1 | 36*
Cc1nc2c(-c3ccccc3)c(C)nn2c(C)c1CCC(=O)N1CCC2(CC1)OCCO2 | -14 | 30 | 5 | 0 | -3 | 4 | ·
COc1ccc(-n2c(/C=C/c3ccc(O)c(OC)c3)nc3ccccc3c2=O)cc1 | 15 | · | 6 | -15 | 4 | 2 | ·
CC1N=C(c2ccccc2Cl)c2cc(Br)ccc2NC1=O (centres undefined) | 6 | · | -23 | -34 | 0 | -1 | ·
CCN(CC)c1ncnc2c1ncn2[C@@H]1O[C@H](COP(=O)(O)OP(=O)(O)C(Br)(Br)P(=O)(O)O)[C@@H](O)[C@H]1O | · | -20 | · | · | · | · | ·
SMILES | 697 NFkB inh | CHOP inh | Gli-Sufu block | Jurkat NFkB inh | CHOP UPR activ | UPR XBP1 act | 697 NFkB conf | others
Nc1ncnc2c1ccn2[C@@H]1O[C@H](CO)[C@@H](O)[C@H]1O | 75* | · | 23 | 86* | -4 | -6 | 98* | Jurkat NFkB conf=85*
COC(=O)C(C)Oc1cc(C)cc2oc(=O)c3c(c12)CCC3 (centres undefined) | 36* | 2 | -3 | 14 | 2 | -1 | 55*
COc1cc2c(cc1OC)[C@H]1C(=O)c3ccc4c(c3O[C@H]1CO2)C[C@@H](C(C)(C)O)O4 | -17 | · | 14 | 3 | 2 | -2 | ·
C[C@@H]1O[C@@H](O[C@H]2C[C@@H](O)[C@]3(CO)[C@H]4[C@H](O)C[C@]5(C)[C@@H](C6COC(=O)C6)CC[C@]5(O)[C@@H]4CC[C@]3(O)C2)[C@H](O)[C@H](O)[C@H]1O (some centres undefined) | -403 | 10 | 2 | 96* | 0 | -2 | -496 | Jurkat NFkB conf=72*
CC12CCC(=O)C=C1C=CC1C2CCC2(C)C(O)CCC12 (centres undefined) | · | · | 9 | · | · | · | ·
CC(=O)OC1CC[C@]2(C#N)[C@H]3CC[C@]4(C)[C@H](C5C=CC(=O)O5)CCC4(O)C3CCC2(O)C1 (some centres undefined) | i | · | 2 | 10 | 0 | -2 | -246
CC(=O)c1cn(Cc2ccccc2C#N)c2ccccc12 | 47* | 52 | 59* | 52* | 1 | -1 | 30* | Jurkat NFkB conf=55*;Gli-Sufu confirm=63*;SufuKO cytotox=18;Wnt3a counter=34*
